Laboratory results: ChEMBL document CHEMBL3098028, “Synthesis and in vitro and in vivo pharmacological evaluation of new 4-aminoquinoline-based compounds” (ACS Med Chem Lett, 2013)
In brackets after ≈: the same amount, converted by molar mass.

Assays:
[1] = Kinetic solubility of the compound in 0.01 M HCl at pH 2 after 2 hrs by HPLC analysis; format: physicochemical; conditions: read-out: Kinetic_solubility
[2] = Kinetic solubility of the compound in phosphate buffered saline at pH 7.4 after 2 hrs by HPLC analysis; format: physicochemical; conditions: read-out: Kinetic_solubility
Plasmodium falciparum [3] = experiment: Resistance index, ratio of IC50 for chloroquine-resistant Plasmodium falciparum K1 to IC50 for chloroquine-sensitive Plasmodium falciparum 3D7; format: functional
Plasmodium falciparum [4] = experiment: Antiplasmodial activity against chloroquine-resistant Plasmodium falciparum W2 after 24 hrs by [3H]hypoxanthine incorporation assay; format: functional, organism-based
How it was run: (§1)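 Antiplasmodial testing was done at the Swiss Tropical and Public Health Institute. Chloroquine, the reference drug, was tested as its diphosphate salt.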

Plasmodium falciparum [5] = experiment: Antiplasmodial activity against chloroquine-resistant Plasmodium falciparum K1 after 24 hrs by [3H]hypoxanthine incorporation assay; format: functional, organism-based; how it was run: as §1
Plasmodium falciparum [6] = experiment: Antiplasmodial activity against chloroquine-sensitive Plasmodium falciparum 3D7 after 24 hrs by [3H]hypoxanthine incorporation assay; format: functional, organism-based; how it was run: as §1

SMILES	solubility kinetic at 2 h [1] [µM]	solubility kinetic at 2 h [2] [µM]	Ratio IC50 (Plasmodium falciparum [3])	IC50 (Plasmodium falciparum [4]) [nM]	IC50 (Plasmodium falciparum [5]) [nM]	IC50 (Plasmodium falciparum [6]) [nM]
CC(C)(C)n1nnnc1C(NCCNc1ccnc2cc(Cl)ccc12)c1ccccc1 (centres undefined)	> 200	111 (≈ 48.4 µg/mL)	7.6	69	38	5
Cc1ccc(C(NCCNc2ccnc3cc(Cl)ccc23)c2nnn[nH]2)cc1 (centres undefined)	–	–	–	–	17400	–
Clc1ccc2c(NCCNC(c3ccc(Cl)c(Cl)c3)c3nnn[nH]3)ccnc2c1 (centres undefined)	191 (≈ 85.7 µg/mL)	70.1 (≈ 31.5 µg/mL)	–	–	4390	–
Clc1ccc(C(NCCNc2ccnc3cc(Cl)ccc23)c2nnn[nH]2)cc1 (centres undefined)	> 200	164 (≈ 67.9 µg/mL)	–	–	2380	–
Clc1ccc2c(NCCCNC(c3ccccc3)c3nnn[nH]3)ccnc2c1 (centres undefined)	–	–	–	–	14300	–
Clc1ccc2c(NCCCCNC(c3ccccc3)c3nnn[nH]3)ccnc2c1 (centres undefined)	–	–	–	–	6850	–
COc1ccc(C(NCCNc2ccnc3cc(Cl)ccc23)c2nnnn2C(C)(C)C)cc1 (centres undefined)	–	–	0.041	46	155	3820
